Published values gathered from unrelated publications.
Protocols differ between the studies behind these lines.
Observed: cell growth or viability

`C=CC(=O)c1cccnc1Nc1cccc(C(F)(F)F)c1` has a GI50 of 17.5 µM (BXPC-3; SRB; 48 h).
The IC50 of `Cc1nc(Nc2ccc3c(c2)C(C)(C)C(=O)N3C)c2ccccc2n1` is reported as 14 µM (B16; MTT).
`Nc1ccc(/C=C/C(=O)N2CCc3c(oc4c(-c5ccc(F)cc5)cc(-c5ccc(C(=O)N6C[C@@H]7[C@H](C6)C7(F)F)nn5)cc34)C2)cn1` gave an IC50 of > 20 µM (BXPC-3; CCK-8; 72 h).
The IC50 of `Cc1nc(Nc2ccc3c(c2)/C(=C/c2ccccc2)C(=O)N3C)c2ccccc2n1` is reported as 3.56 µM (B16; MTT).
The IC50 of `COc1cc2c3c(n(CCCNCCO)c(=O)c2cc1OC)-c1nc2c(cc1C3=O)OCO2` is reported as 0.022 µM (RD-ES; MTS; 72 h).
`C=CC(=O)NC1CCN(c2ncc3ncnc(Nc4ccc(Oc5ccc6c(c5)ncn6C)c(C)c4)c3n2)CC1` has an EC50 of 6.65 µM (NCI-H2172).
With `C=CC(=O)c1cccnc1Nc1cc(C(F)(F)F)ccc1OCc1ccccc1` the GI50 was 11.6 µM (BXPC-3; SRB; 48 h).
`COc1cc2ncnc(N(C)c3ccc4c(c3)/C(=C/c3cccc(Cl)c3)C(=O)N4C)c2cc1OC` gave an IC50 of 2.51 µM (B16; MTT).
For `Nc1ccc(/C=C/C(=O)N2CCc3c(oc4c(-c5ccc(F)cc5)cc(-c5ccc(C(=O)N6CCC(F)(F)CC6)nn5)cc34)C2)cn1`, the IC50 was > 20 µM (BXPC-3; CCK-8; 72 h).
The IC50 of `COc1cc2c3c(n(CCCn4ccnc4)c(=O)c2cc1OC)-c1nc2c(cc1C3=O)OCO2` is reported as 0.18 µM (RD-ES; MTS; 72 h).
The GI50 of `C=CC(=O)c1cccnc1Nc1cc(C(F)(F)F)ccc1OC` is reported as 6.19 µM (BXPC-3; SRB; 48 h).
The IC50 of `Cc1sc2c(c1C)C(c1ccc(Cl)cc1)=N[C@@H](CC(=O)NCCCCCCCCNC(=O)COc1cccc3c1C(=O)N(C1CCC(=O)NC1=O)C3=O)c1nnc(C)n1-2` (stereo partly shown) is reported as 0.27 µM (BXPC-3; ATP luminescence).
`COc1cc2c3c(n(CCCNC(C)C)c(=O)c2cc1OC)-c1nc2c(cc1C3=O)OCO2` gave an IC50 of 0.031 µM (RD-ES; MTS; 72 h).
